Source: PubChem
14-3-3 Bad inh: disrupts binding of bovine 14-3-3 zeta to phospho-Bad peptide | P63103 | 0.71% of 220,000 active | TR-FRET 14-3-3zeta/Dy647-pBad peptide displacement, 1 h | AID 781 | inhibition, % at 21.7 µM;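 active = inhibition above about 70%, limit read from the data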;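 note: 0% = full 14-3-3 plus peptide FRET controls and 100% = background without 14-3-3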
Target sequence (P63103 whole entry, looked up): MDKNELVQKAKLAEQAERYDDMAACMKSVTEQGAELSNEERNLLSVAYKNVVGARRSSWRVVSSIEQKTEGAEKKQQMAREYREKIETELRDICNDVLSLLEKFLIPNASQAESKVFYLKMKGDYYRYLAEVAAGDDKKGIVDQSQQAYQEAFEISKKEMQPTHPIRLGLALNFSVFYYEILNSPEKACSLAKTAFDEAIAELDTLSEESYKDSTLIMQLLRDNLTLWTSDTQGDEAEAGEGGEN
p47phox inh: p47phox (human) inhibition; p47phox/p22phox peptide binding, fluorescence polarization, 2 h; 0.53% of 220,000 active; inhibition, % at 24.7 µM; P14598;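 active = inhibition above about 30%, limit read from the data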;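 note: 0% = p47phox with labelled peptide and 100% = labelled peptide alone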
Target sequence (P14598 whole entry, looked up): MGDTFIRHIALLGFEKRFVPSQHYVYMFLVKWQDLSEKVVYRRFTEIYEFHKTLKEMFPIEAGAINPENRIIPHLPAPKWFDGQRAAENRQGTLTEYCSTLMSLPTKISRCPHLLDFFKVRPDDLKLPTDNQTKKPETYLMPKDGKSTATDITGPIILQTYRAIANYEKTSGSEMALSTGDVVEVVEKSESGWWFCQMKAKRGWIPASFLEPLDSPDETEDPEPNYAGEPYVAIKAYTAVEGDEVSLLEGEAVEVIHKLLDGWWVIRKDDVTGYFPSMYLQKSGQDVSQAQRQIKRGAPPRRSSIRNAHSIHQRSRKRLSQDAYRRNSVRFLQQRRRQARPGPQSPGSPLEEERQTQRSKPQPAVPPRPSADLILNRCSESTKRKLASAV
WT yeast gro inh: growth inhibition of WT yeast, mitochondrial fusion screen. mitochondrial fusion phenotypic screen, WT strain. inhibition, % at 10 µM. 2.1% of 190,000 active; in the data active = inhibition above about 58%; tested in S. cerevisiae
ROMK primary: human ROMK K+ channel modulation, primary screen | 2% of 130,000 active | B-score at 10 µM | Tet-inducible ROMK, thallium flux fluorescence; actives lie on both sides | AID 1918 | P48048;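 active = signal ratio slope over the read window, or its plate-corrected B-score, at least 3 SD from the plate mean, either direction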;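 note: B-score of the F/F0 ratio slope over 7 to 12 s after thallium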
KCC2 mod: KCC2 (human) Cl- transport modulation. Q9H2X9. AID 1456. KCC2 cells, thallium flux FluoZin-2 fluorescence. 2.2% of 190,000 active. B-score of Tl+ flux slope (higher = more flux/activation; lower = inhibition) at 10 µM;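 active = thallium flux slope and its plate-corrected score both differing from the plate sample mean at a set confidence after two filtering rounds, in either direction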;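 note: slope of fluorescence scaled to starting intensity during 10 to 20 s after thallium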
RBBP9 inh: human RBBP9 hydrolase inhibition; O75884; recombinant RBBP9, FP-Rh probe fluorescence polarization; inhibition, % at 7.94 µM; 0.2% of 220,000 active; AID 1515;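 active = inhibition above the campaign mean of all tested compounds plus 3 SD, cut at about 14% in these data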;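 note: plate controls were DMSO wells with RBBP9 for no effect and wells lacking RBBP9 protein for full effect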
Target sequence (O75884 whole entry, looked up): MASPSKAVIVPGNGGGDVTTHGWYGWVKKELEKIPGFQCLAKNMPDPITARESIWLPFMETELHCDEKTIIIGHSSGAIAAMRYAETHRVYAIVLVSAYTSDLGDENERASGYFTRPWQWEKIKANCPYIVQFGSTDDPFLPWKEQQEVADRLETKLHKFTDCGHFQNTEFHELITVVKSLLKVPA
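system = RBBP9 protein | input = RBBP9 at 2.5 µM in dispensed solution, before mixing | measured by = fluorescence polarization (mP), excitation 525 nm, emission 598 nm | incubation = enzyme-compound preincubation 30 min, then probe labeling 45 min, 25 °C | buffer or medium = Tris-NaCl-Pluronic buffer, pH 8.0 | compound = single dose 7.94 µM | also added = FP-Rh probe, 375 nM dispensing solution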
KCC2 secondary: KCC2 (human) modulation, secondary assay | shares compounds with KCC2 mod | HEK293-KCC2, thallium flux, FluoZin2 fluorescence; stronger effect = higher value | normalised thallium flux (F/F0 slope) at 10 µM | 15% of 3,700 active | AID 1713;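 active = thallium flux slope above the same plate's solvent-only control mean plus 3 SD; inconclusive = the two replicate wells disagree; inactive = no significant difference from solvent-only control wells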
KCC2 bumet counter: thallium flux persisting under bumetanide in KCC2 cells, counter-screen secondary assay; normalized thallium flux at 10 µM; AID 1714; HEK293-KCC2 + bumetanide/ouabain, thallium flux FluoZin2; stronger effect = higher value; 49% of 3,700 active; shares compounds with KCC2 mod;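 active = thallium entry rate above the same plate's blocked-transporter control wells by more than 3 SD; inconclusive = the two repeat wells disagree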;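 note: raw slope of fluorescence over initial fluorescence between 10 and 20 s after thallium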
KCC2 sec2: confirmation of human KCC2 transport modulators; 23% of 3,700 active; normalized thallium flux at 10 µM; HEK293-KCC2, thallium flux FluoZin2 fluorescence; actives lie on both sides; F/F0 rise rate, 10–20 s post-thallium; shares compounds with KCC2 mod;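 active = thallium flux slope more than 3 SD above or below the plate's solvent-only control mean, mostly below; inconclusive = the two repeat wells disagreed; inactive = no significant shift from solvent-only controls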;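 note: raw slope with 0.1% DMSO as baseline and bumetanide as block control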
HEK counter1: parental HEK flux effect, counter-screen; AID 1716; 46% of 3,700 active; HEK293 parental cells, thallium flux FluoZin2, ouabain; baseline-ratio fluorescence slope, 10–20 s after thallium; shares compounds with KCC2 mod; thallium flux rate (normalised fluorescence) at 10 µM;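 active = thallium flux rate significantly above the same plate's solvent-only control wells, beyond their mean plus 3 SD; inconclusive = the two replicate wells gave conflicting results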
KCC2 ouabain: modulates human KCC2 on retest with ouabain | shares compounds with KCC2 mod | HEK293-KCC2, thallium flux FluoZin2 fluorescence; bidirectional: low = inhibitor, high = activator | raw Tl+ flux slope (below DMSO = inhibition, above = activation) at 10 µM | 48% of 3,700 active | AID 1717;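 active = thallium flux slope beyond 3 SD from same-plate DMSO control mean in most replicates, usually higher, sometimes lower; inconclusive = repeat tests gave conflicting results; inactive = no significant difference from controls in most replicates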;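 note: slope of initial-normalized fluorescence between seconds 10 and 20 after thallium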
HEK counter2: counter-screen for KCC2 modulators: effect in parental HEK293 cells | shares compounds with KCC2 mod | 33% of 3,700 active | thallium flux slope at 10 µM | thallium flux FluoZin-2 fluorescence slope;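 active = thallium flux slope above the same plate's solvent-control mean plus 3 SD in both duplicate wells; inconclusive = duplicate wells that disagreed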;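 note: run without ouabain in cells lacking the KCC2 cotransporter; slope of fluorescence scaled to its starting value between 10 and 20 s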
Numbers without * were called inactive; i = inactive; ? = inconclusive; . = no result given. In the library only some 5.8% were active in any assay of this set; here they are far more common.

SMILES | 14-3-3 Bad inh | p47phox inh | WT yeast gro inh | ROMK primary | KCC2 mod | RBBP9 inh | KCC2 secondary | KCC2 bumet counter | KCC2 sec2 | HEK counter1 | KCC2 ouabain | HEK counter2
CCOc1ccc(C(=O)C(c2ccccc2)N2CCOCC2)cc1 (stereo not drawn) | 64 | -15 | 0 | 0.44 | . | 1 | . | . | . | . | . | .
CCn1ncc(N(C)N)c(Cl)c1=O | -8 | -8 | 2 | 0.8 | 1.2 | 1 | . | . | . | . | . | .
O=C(COc1ccc2ccccc2c1)Nc1cccc(C(=O)Nc2ccccc2C(=O)O)c1 | -6 | -80 | -19 | 0.45 | -4.7* | -28 | ? | 0.0055 | 0.024* | ? | 0.014* | ?
CCOC(=O)c1ccc2nc(NC(=O)c3ccco3)sc2c1 | 12 | -20 | 8 | . | -0.84 | -4 | . | . | . | . | . | .
CCOC(=O)C1=C(C)N=c2s/c(=C/c3ccccc3)c(=O)n2C1c1ccc(OC)c(OC)c1 (stereo not drawn) | 1 | -10 | -3 | . | -4.4 | -1 | . | . | . | . | . | .
Cc1ccc(-c2nc3ccccc3c(=O)n2NC(=S)N(C)C)cc1 | 7 | 8 | -4 | . | 0.13 | -9 | . | . | . | . | . | .
CCOc1ccc(CNC(=S)NCc2ccc(OCC)cc2)cc1 | -12 | -11 | 13 | . | 0.92 | 1 | . | . | . | . | . | .
COc1ccc(C(=O)Nc2sc(C)c(C)c2CN2CC(C)OC(C)C2)cc1 (stereo not drawn) | -2 | -34 | 5 | -0.049 | -0.049 | -7 | . | . | . | . | . | .
CCCCOC(=O)n1c(=O)oc2ccccc21 | -15 | -1 | 12 | . | -4.3* | 0 | 0.012* | 0.0058 | 0.036 | 0.0071 | 0.021 | 0.011
O=C(/C=C/c1ccccc1[N+](=O)[O-])NCc1cccnc1 | -2 | -1 | 8 | . | 0.59 | -7 | . | . | . | . | . | .
O=C(Cn1cnc2c(nnn2-c2ccc(F)cc2)c1=O)N1CCCc2ccccc21 | -5 | 1 | 2 | 0.27 | -4.4* | -3 | 0.0071 | 0.0048 | 0.027 | 0.0075 | 0.017 | 0.0099
Fc1ccc(NC(=S)Nc2cc(Cl)ccc2Cl)cc1 | -9 | -9 | -37 | -1.5 | 3.5* | -8 | 0.008 | 0.015* | ? | 0.018* | 0.026* | 0.015*
O=C(c1ccc(COc2ccccc2Br)o1)N1CCN(c2ccccn2)CC1 | -9 | -17 | 1 | . | -6.5* | -3 | ? | ? | 0.032 | 0.0058* | 0.013* | 0.011
CCN(CC)CCN1C(=O)c2oc3ccccc3c(=O)c2C1c1ccccc1 (stereo not drawn) | 3 | -21 | -12 | 0.31 | . | -9 | . | . | . | . | . | .
C=CCn1c(O)c(N=NC(=S)Nc2ccc(OC)c(Cl)c2)c2ccccc21 | -5 | -9 | -7 | 0.34 | 21* | -1 | 0.0065 | 0.029* | 0.035 | 0.024* | 0.028* | 0.016*
COCCCn1c(O)c(/C=C2\N=C(C#N)C(=Nc3ccc(C)cc3)O2)sc1=S | -13 | -43 | . | . | 0.3 | -1 | . | . | . | . | . | .
COn1cnnc1-c1ccccc1 | 43 | -3 | 6 | 0.052 | . | -4 | 0.0065 | 0.0046 | 0.031 | 0.0076 | 0.018 | 0.01
COC(=O)c1cccc(NC(=O)c2cccnc2C(=O)O)c1C | 3 | -1 | -10 | 0.16 | 0.42 | -4 | . | . | . | . | . | .
c1ccc2c(c1)[nH]c1c(N3CCC4(CC3)OCCO4)ncnc12 | -8 | -14 | 17 | -2.1 | . | -6 | 0.0061 | 0.0049 | 0.032 | 0.0078 | 0.018 | 0.012
Cn1cnnc1SCCCN1C(=O)c2cccc3cccc(c23)C1=O | 14 | 2 | 5 | 0.071 | 0.14 | 7 | . | . | . | . | . | .
Cc1ccccc1CSCCNS(C)(=O)=O | -6 | -8 | -8 | -0.39 | . | -5 | 0.017 | 0.0048 | 0.029 | 0.0075 | 0.017 | 0.0094
CC(C)Cn1c(SCC(=O)NC(=O)Nc2ccc3c(c2)OCCO3)nc2ccccc2c1=O | -7 | 13 | 13 | . | 17* | -4 | 0.014* | 0.044* | 0.034 | ? | 0.039* | ?
O=C(/C=C/c1cnc2ccccc2n1)NC12CC3CC(CC(C3)C1)C2 | 6 | -26 | -10 | . | 0.64 | -5 | . | . | . | . | . | .
CCOC(=O)C1CCCN(C(=O)c2cn(CC(C)C)c(=O)c3cc(OC)c(OC)cc23)C1 (stereo not drawn) | 13 | -11 | 1 | 0.51 | 0.21 | 2 | . | . | . | . | . | .
CCCCCN1CN(S(=O)(=O)c2cccs2)c2nc3ccccc3nc21 | 4 | -22 | . | . | -0.18 | -8 | . | . | . | . | . | .
SMILES | 14-3-3 Bad inh | p47phox inh | WT yeast gro inh | ROMK primary | KCC2 mod | RBBP9 inh | KCC2 secondary | KCC2 bumet counter | KCC2 sec2 | HEK counter1 | KCC2 ouabain | HEK counter2
CS(=O)(=O)c1ccc(C(=O)NC2CCCc3ccccc32)cc1 (stereo not drawn) | -3 | -5 | 0 | 0.39 | -0.017 | -6 | . | . | . | . | . | .
COc1ccc(-c2nnc(S/C(=C/c3ccc(Cl)cc3)C(=O)O)o2)cc1 | -5 | -13 | 1 | -1.3 | -3* | -5 | 0.0082 | 0.0055* | 0.023* | 0.0077 | 0.016* | 0.0099
COc1ccc(N/C(N)=N/c2nc(CSc3ccc(C)cc3)cc(=O)[nH]2)cc1 | 12 | -10 | 80* | 0.6 | . | -1 | 0.015 | 0.004 | 0.031 | 0.0076 | 0.015 | 0.011
O=C(O)c1cc([N+](=O)[O-])ccc1N1CCC(Cc2ccccc2)CC1 | 8 | 1 | -21 | . | -4.6* | -5 | 0.0081 | ? | ? | 0.0079 | 0.015* | 0.011
O=C(NC1CCCCC1)c1sc(=S)n2c1[nH]c(=O)c1ccccc12 | 19 | -25 | 64* | -2.6 | 8.7* | -6 | 0.0081 | 0.033* | 0.041* | 0.025* | 0.035* | 0.027*
Cc1ccccc1-n1nnnc1SCc1ncc(-c2ccccc2)o1 | -8 | -12 | 38 | . | -3.4* | -7 | 0.0068 | 0.0039 | ? | ? | 0.016 | 0.01
CCc1nnc(NS(=O)(=O)c2ccc(NC(=O)c3cccc(Cl)c3)cc2)s1 | -9 | -11 | 0 | 0.66 | 0.36 | -7 | . | . | . | . | . | .
Cc1ccc(C)c(N2CCN(C(=O)CCCn3c(=S)[nH]c4cc5c(cc4c3=O)OCO5)CC2)c1 | 6 | -16 | 40 | . | 3.4* | -4 | 0.0058 | 0.016* | 0.03 | 0.01* | ? | 0.012
O=c1cc(CSc2nnnn2-c2ccccc2)nc2sccn12 | 1 | 2 | -18 | 0.072 | -0.013 | -3 | . | . | . | . | . | .
Cc1ccc(Cl)cc1N1CCN(C(=O)Cc2csc(Nc3nc(=S)[nH]c4ccccc34)n2)CC1 | -12 | -22 | -8 | 1.8 | 19* | 6 | 0.013* | 0.053* | ? | 0.032* | 0.054* | 0.014*
O=C(CC1(c2ccc(Cl)cc2)C2CC3CC(C2)CC1C3)NCCO (stereo not drawn) | -6 | 9 | 7 | -0.5 | 0.49 | -11 | . | . | . | . | . | .
